Rows were chosen to be rich in hits. Some 2.7% of all compounds tested hit in one or more screens of this group.
pPAFAH inh = pPAFAH (human) enzyme inhibition | inhibition, % at 3.39 µM | Q13093 | 1.5% of 330,000 active | recombinant pPAFAH, FP-rhodamine probe fluorescence polarization | AID 463082;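 active means inhibition above the mean inhibition across the screen plus 3 SD, cut at about 25% in these data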;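 further: inhibitors block binding of the rhodamine activity-based probe so polarization drops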
Target sequence (Q13093 whole entry, looked up): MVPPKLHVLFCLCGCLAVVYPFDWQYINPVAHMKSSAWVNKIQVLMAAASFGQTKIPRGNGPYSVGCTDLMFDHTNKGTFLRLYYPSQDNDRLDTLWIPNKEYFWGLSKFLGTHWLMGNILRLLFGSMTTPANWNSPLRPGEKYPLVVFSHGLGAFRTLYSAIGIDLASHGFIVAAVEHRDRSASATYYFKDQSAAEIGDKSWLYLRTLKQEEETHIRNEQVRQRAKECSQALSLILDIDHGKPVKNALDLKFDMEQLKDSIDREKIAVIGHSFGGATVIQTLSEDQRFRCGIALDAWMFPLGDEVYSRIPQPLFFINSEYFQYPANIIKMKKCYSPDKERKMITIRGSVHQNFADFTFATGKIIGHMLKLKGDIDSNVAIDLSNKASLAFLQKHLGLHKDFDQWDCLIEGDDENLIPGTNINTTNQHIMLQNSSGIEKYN
ARFGAP1 inhibitor = rat ARFGAP1 inhibition. Q62848. Arfgap1-stimulated ARF1 GTP hydrolysis, GDP FP detection. inhibition, % at 16.5 µM. 0.26% of 360,000 active. AID 651572;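 active means inhibition above a per-plate limit, mean inhibition of low control wells plus 3 SD, cut at about 25% in these data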
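material = rat Arfgap1 catalytic domain, aa 1-136 | also added = human ARF1(Δ1-17)-GTP substrate | compound dosing = one concentration, 16.5 µM, DMSO 1.26% | times = GTP hydrolysis reaction 2 h at 25 °C | measured by = FP, GDP Alexa 633 tracer displaced from anti-GDP antibody, 620/688 nm | evaluation = percent inhibition of Arfgap1-stimulated GTP hydrolysis | replication = single well per compound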
PAFAH1B3 inh = inhibitors of human PAFAH1B3; Q15102; recombinant PAFAH1B3, FP-rhodamine probe, fluorescence polarization; inhibition, % at 3.39 µM; 0.28% of 340,000 active; AID 492972;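 active means inhibition above the screen-wide average of all tested compounds plus 3 SD, cut at about 25% in these data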
PAFAH1B2 inh = blocks human PAF acetylhydrolase 1b catalytic subunit 2; 1.2% of 340,000 active; recombinant PAFAH1B2, FP-rhodamine activity probe, fluorescence polarization; inhibition, % at 3.39 µM; AID 492953;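 active means inhibition above the mean of all tested compounds plus 3 SD, cut at about 24% in these data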
Target sequence (P68402 whole entry, looked up): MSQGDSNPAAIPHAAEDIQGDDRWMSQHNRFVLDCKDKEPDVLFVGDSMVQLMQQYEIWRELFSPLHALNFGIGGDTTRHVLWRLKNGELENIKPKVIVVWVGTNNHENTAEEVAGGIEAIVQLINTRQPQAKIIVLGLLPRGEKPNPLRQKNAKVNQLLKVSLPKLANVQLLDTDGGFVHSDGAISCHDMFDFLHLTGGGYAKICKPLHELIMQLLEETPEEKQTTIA
ASAP1 GAP inh = blocks human ASAP1-stimulated Arf1 GTP hydrolysis; inhibition, % at 16.5 µM; 0.19% of 360,000 active; GDP FP detection; in the data active means inhibition above about 25%
PAFAH2 inh = PAFAH2 (human) inhibition | Q99487 | recombinant PAFAH2, FP-rhodamine activity probe, fluorescence polarization | inhibition, % at 3.39 µM | 0.99% of 340,000 active;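 active means inhibition above the mean over all tested compounds plus 3 SD, cut at about 30% in these data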;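 further: inhibitors block probe labeling of enzyme so polarization drops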
pPAFAH confirm = pPAFAH (human) inhibition, confirmed; 72% of 2,300 active; AID 463230; recombinant pPAFAH, FP-Rh probe fluorescence polarization; shares compounds with pPAFAH inh; inhibition, % at 3.39 µM;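 active means mean inhibition of the triplicate above the hit cutoff set for the earlier primary screen, cut at about 25% in these data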
Large screens that a line does not name were inactive (follow-up assays come after a bar, where shown).

COc1ccc(OC)c(Nc2cc(-c3ccccc3)nc(N)n2)c1	pPAFAH inh 42.6 (no result: PAFAH1B3 inh, PAFAH1B2 inh, PAFAH2 inh) | pPAFAH confirm 37.2
CCN=c1scc(C)n1/N=C/c1ccc(O)c(O)c1O	pPAFAH inh 46 | pPAFAH confirm inactive
O=C(Cn1c(=O)n(Cc2ccco2)c(=O)c2c3c(sc21)CCCCC3)c1ccccc1	pPAFAH inh 37 (no result: ARFGAP1 inhibitor, ASAP1 GAP inh) | pPAFAH confirm inactive
COCCN1Cc2cc(C(=O)OC)c3c(c2C1=O)c1cc(F)ccc1n3C(=O)c1ccccc1	none (no result: pPAFAH inh, PAFAH1B3 inh, PAFAH1B2 inh, PAFAH2 inh)
COC(=O)C1=C(C)N(Cc2ccc(C(F)(F)F)cc2)C(=NCc2ccccc2C(F)(F)F)NC1c1ccc(Cl)cc1 (stereo not drawn)	none (no result: pPAFAH inh, PAFAH1B3 inh, PAFAH1B2 inh, PAFAH2 inh)
COc1cccc(/C=N/NC(=S)NC2CC3CCC2C3)c1OC (stereo not drawn)	none
COc1cc2[nH]c3c(N4CCN(c5ccc(Cl)cc5)CC4)ncnc3c2cc1OC	pPAFAH inh 61.8, PAFAH1B3 inh 38.5 | pPAFAH confirm 53.8
CCCCC/C=C\C/C=C\C/C=C\CCCCC(=O)O	pPAFAH inh 38.0 | pPAFAH confirm inactive
COC(=O)c1sccc1NC(=S)N1CCN(C)CC1	none
O=S(=O)(c1ccc(NC(=S)N/N=C/c2ccc(O)c(O)c2)cc1)N1CCOCC1	pPAFAH inh 65.2 | pPAFAH confirm 61.1
COc1cccc2[nH]c3ccccc3c(=O)c12	none (no result: ARFGAP1 inhibitor, ASAP1 GAP inh)
COc1ccc(C(=O)NNC(=S)NC(=O)c2cccc([N+](=O)[O-])c2)cc1	none
CN(CC(=O)Nc1ccc(Cl)cc1)C(=O)c1ccc(-n2cncn2)c([N+](=O)[O-])c1	pPAFAH inh 71.2 | pPAFAH confirm inactive
O=C(CSc1nnnn1-c1ccccc1)Nc1ncc(Cc2ccccc2Cl)s1	none
CCOC(=O)c1c(C)[nH]c(N=Nc2cc(C(=O)O)cc(C(=O)O)c2)c1C	pPAFAH inh 35 | pPAFAH confirm inactive
C=C1c2cccc(O)c2C(=O)C2C(=O)[C@]3(O)C(=O)C(C(N)=O)C(=O)[C@@H](N(C)C)[C@@H]3[C@@H](O)[C@H]12 (stereo partly drawn)	pPAFAH inh 92.3, PAFAH1B3 inh 45.2, PAFAH1B2 inh 33.0, PAFAH2 inh 52.1 | pPAFAH confirm inactive
N#CC1=C(N)N2C(=C(C#N)C1c1ccc(Br)cc1)Nc1ccccc12 (stereo not drawn)	pPAFAH inh 63 (no result: PAFAH1B3 inh, PAFAH1B2 inh, PAFAH2 inh) | pPAFAH confirm 71
S=c1[nH]nc(-c2cc3c(s2)-c2ccccc2CC3)o1	pPAFAH inh 38 | pPAFAH confirm 62
CC(NCC(=O)NC(=O)NC1CCCC1)c1ccc(Cl)cc1Cl (stereo not drawn)	pPAFAH inh 58 | pPAFAH confirm inactive
COCCN=c1scc(-c2cccs2)n1/N=C/c1ccc(O)c(O)c1O	pPAFAH inh 44 | pPAFAH confirm 75
CCOC(=O)N1CCN(CC(O)COCCC23CC4CC(CC(C4)C2)C3)CC1 (stereo not drawn)	none
CC(NC(=O)C(NS(=O)(=O)c1cccs1)C(C)C)c1ccc(S(N)(=O)=O)cc1 (stereo not drawn)	none
CC(=O)[C@]1(O)Cc2c(O)c3c(c(O)c2[C@@H](O[C@H]2C[C@H](N)[C@H](O)[C@H](C)O2)C1)C(=O)c1ccccc1C3=O	pPAFAH inh 59.2 (no result: ARFGAP1 inhibitor, PAFAH1B3 inh, PAFAH1B2 inh, ASAP1 GAP inh, PAFAH2 inh) | pPAFAH confirm 68.6
CCC1(C)Cc2ccccc2C(=O)N1 (stereo not drawn)	none
O=C(c1cc(-c2ccc(Cl)cc2)on1)N1CCOCC1	none
COC(=O)[C@]12C[C@H](CC(=O)N3CCN(C(=O)c4ccco4)CC3)C(=O)N(CCC3=CCCCC3)C1=C[C@H](COCc1ccccc1)O[C@@H]2C	none (no result: pPAFAH inh, PAFAH1B3 inh, PAFAH1B2 inh, PAFAH2 inh)
CCOC(=O)c1c(C)[nH]c(N=Nc2ccc(C)cc2C)c1C	none
O=C(O)CC(C(=O)O)N1C(=O)/C(=C/C=C/c2ccco2)SC1=S (stereo not drawn)	pPAFAH inh 68 | pPAFAH confirm inactive
CCOc1ccc2c(c1)C(=O)c1cc(OCC(=O)O)ccc1-2	pPAFAH inh 36.9 | pPAFAH confirm inactive
COc1ccccc1C(=O)NC(=O)COC(=O)CNC(=O)c1ccc(Cl)c([N+](=O)[O-])c1	none
COc1cc(Nc2cc(C)n(-c3ccc(Cl)c(OC)c3)c(=O)c2)ccc1Cl	none (no result: pPAFAH inh, PAFAH1B3 inh, PAFAH1B2 inh, PAFAH2 inh)
CCOc1ccc2cc(C#N)c(SCC(=O)N3CCOCC3)nc2c1	pPAFAH inh 82 | pPAFAH confirm inactive
Cc1ccc(NC(=O)COc2cccc(/C=C3\SC(=S)N(CCC(=O)O)C3=O)c2)cc1Cl	pPAFAH inh 40 | pPAFAH confirm 27
CC(C)(C)S(=O)(=O)N1C[C@@H]2CC(=O)C(CCO)=C2[C@H]1CCO	none (no result: pPAFAH inh, PAFAH1B3 inh, PAFAH1B2 inh, PAFAH2 inh)
O=C(N/N=C1/CCSC1)c1cc(Br)ccc1O	pPAFAH inh 36.9 | pPAFAH confirm inactive
O=C(O)CCCN1C(=O)/C(=C/C=C/c2ccco2)SC1=S	pPAFAH inh 61, PAFAH2 inh 32 | pPAFAH confirm inactive
C/C(=N/NC(=O)CNC(=O)CCc1ccccc1)c1ccc(Cl)cc1	none
Cc1cccc([N+](=O)[O-])c1NC(=O)COC(=O)C1CC2CCCC(C1)C2=O (stereo not drawn)	none
CCOCCCNC(=O)c1ccc(N2CCCC2)c(NS(=O)(=O)c2ccc(C)cc2)c1	pPAFAH inh 52 | pPAFAH confirm inactive
O=C1S/C(=C\C=C\c2ccco2)C(=O)N1c1ccc(O)cc1	pPAFAH inh 37 | pPAFAH confirm inactive
CC1(C)Cc2ccccc2C(=NCC(=O)O)N1	pPAFAH inh 35 | pPAFAH confirm inactive
CCOc1ccccc1NC(=O)Cn1c(=O)n(-c2ccc(OC)cc2OC)c(=O)c2c(C)c(C(=O)N(CC)CC)sc21	none
Nc1[nH]c(C(=O)c2ccccc2)c(-c2ccccn2)c1C(=O)c1c[nH]c2ccccc12	none (no result: pPAFAH inh, PAFAH1B3 inh, PAFAH1B2 inh, PAFAH2 inh)
COc1ccc(CCOC(=O)c2ccc(NC(=O)CC#N)cc2)cc1	pPAFAH inh 53 | pPAFAH confirm inactive
Cc1cccc(NNC(=O)c2c(F)cccc2Cl)c1	none
COc1ccc(C(C(=O)NCC2CCCO2)N(Cc2cccs2)C(=O)c2snc(C(N)=O)c2N)cc1OC (stereo not drawn)	pPAFAH inh 38.0 | pPAFAH confirm inactive
COc1ccc(S(=O)(=O)N(C)C[C@H]2Oc3c(NS(=O)(=O)c4cn(C)cn4)cccc3C(=O)N([C@H](C)CO)C[C@@H]2C)cc1	none
CCCc1ccc2oc(C(=O)N3CCC(O)CC3)c(C)c2c1	pPAFAH inh 39.5 | pPAFAH confirm inactive
COc1ccc(-c2csc(NC(=O)c3ccc(C(C)(C)C)cc3)c2C(=O)O)cc1	pPAFAH inh 37 (no result: ARFGAP1 inhibitor, PAFAH1B3 inh, PAFAH1B2 inh, ASAP1 GAP inh, PAFAH2 inh) | pPAFAH confirm 41
COc1ccc(S(=O)(=O)Nc2cccc3c2O[C@H](CN(C)Cc2ccc(-c4ccccc4)cc2)[C@@H](C)CN([C@H](C)CO)C3=O)cc1	none
CC(=O)Nc1ccc(S(=O)(=O)NC2CC(=O)N(c3ccc(C)cc3)C2)cc1 (stereo not drawn)	none
O=C1CC(Nc2ccc(N3CCOCC3)cc2)C(=O)N1c1cccc(C(F)(F)F)c1 (stereo not drawn)	pPAFAH inh 46 (no result: ARFGAP1 inhibitor, ASAP1 GAP inh) | pPAFAH confirm inactive
O=S(=O)(Nc1ccc(O)c(Sc2nc3ccccc3s2)c1)c1ccc(F)cc1	pPAFAH inh 52 | pPAFAH confirm 40
CCN=c1scc(C)n1/N=C/c1cc(Br)c(O)c(Br)c1	pPAFAH inh 41 | pPAFAH confirm 25
CCOC(=O)/C(C#N)=C/Nc1ccccc1NS(=O)(=O)c1cccc(C(C)=O)c1	pPAFAH inh 35 | pPAFAH confirm inactive
O=C(O)COc1cccc(/C=C2/SC(=S)N(Cc3ccccc3)C2=O)c1	pPAFAH inh 40 | pPAFAH confirm 33
N#CC1=C(N)Oc2cc(N)ccc2C1c1ccc(Cl)cc1 (stereo not drawn)	pPAFAH inh 43 | pPAFAH confirm inactive
